PRMT1 inh: inhibitors of human PRMT1; Q99873; recombinant PRMT1, activity-based probe fluorescence polarization; inhibition, % at 2.79 µM; actives 1.3% (n = 370,000); AID 652257;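 active means inhibition above about 21% made by adding two undisclosed values, limit read from the data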
SIAE primary: human SIAE inhibition, primary screen; inhibition, % at 9.66 µM; actives 0.69% (n = 370,000); SIAE FP-Rh probe binding, fluorescence polarization;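 active means inhibition above a cutoff: mean of compounds within the control limits plus 3 SD of those, cut at about 17% in these data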
rCAG RNA binder: r(CAG) repeat RNA binding. TO-PRO-1 dye displacement fluorescence. inhibition, % at 3 µM. actives 1.3% (n = 370,000). AID 651821;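 active means inhibition above the plate cutoff, the mean of all test compounds on that plate plus 3 SD, cut at about 35% in these data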;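 further: higher means more dye released from RNA so lower well fluorescence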
HTRA1 inh: HTRA1 (human) protease inhibition | Q92743 | inhibition, % at 5.96 µM | actives 0.5% (n = 340,000) | recombinant HTRA1, FP-rhodamine activity-based probe, fluorescence polarization | AID 504803; in the data active means inhibition above about 36%
TCR-CD3 inh: blocks the human TCR-CD3 interaction; TAMRA-labeled TCR probe fluorescence, biochemical; AID 651800; inhibition, % at 9.4 µM; actives 0.37% (n = 360,000); in the data active means inhibition above about 19%;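 further: recombinant mutant TCR 2C K166C tagged with TAMRA read by polarization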
ABHD4 inh: inhibitors of mouse ABHD4. Q8VD66. purified mABHD4, FP-Rh probe fluorescence polarization. inhibition, % at 8.92 µM. actives 0.54% (n = 370,000);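 active means inhibition exceeding the mean over every tested compound plus 3 SD, cut at about 30% in these data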
Target sequence (Q8VD66 whole entry, looked up): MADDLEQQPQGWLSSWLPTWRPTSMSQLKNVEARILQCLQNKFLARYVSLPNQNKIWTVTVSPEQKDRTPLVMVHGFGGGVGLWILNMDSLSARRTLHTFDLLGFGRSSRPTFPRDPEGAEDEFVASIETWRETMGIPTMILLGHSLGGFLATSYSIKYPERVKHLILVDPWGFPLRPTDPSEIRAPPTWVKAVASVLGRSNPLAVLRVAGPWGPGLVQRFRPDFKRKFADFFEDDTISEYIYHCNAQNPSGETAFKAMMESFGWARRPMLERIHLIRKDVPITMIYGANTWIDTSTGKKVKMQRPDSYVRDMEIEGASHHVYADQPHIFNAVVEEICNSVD
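Assay system: wild-type mouse ABHD4 protein; compound: single nominal dose of 8.92 µM, 0.89% DMSO final; schedule: 45 min + 60 min at 25 °C; measured by: FP readout, ex 525 nm / em 598 nm; evaluation: % inhibition of FP-Rh probe binding versus controls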
HTRA1 inh conf: confirmation of human HTRA1 inhibitors | inhibition, % at 5.96 µM | recombinant HTRA1, FP-rhodamine activity-based probe, fluorescence polarization | actives 66% (n = 1,600) | shares compounds with HTRA1 inh;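 active means mean inhibition over three repeats above a set limit taken from the earlier primary screen, cut at about 37% in these data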;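 further: inhibitors block probe binding so polarization drops and inhibition rises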
Numbers stand for hits; . = inactive; / = no result given. Sampled rows, rich in hits. Any-hit rate of the full collection: about 3.5%.

SMILES | PRMT1 inh | SIAE primary | rCAG RNA binder | HTRA1 inh | TCR-CD3 inh | ABHD4 inh | HTRA1 inh conf
C=CCN1[C@H](C)COc2cc(N3CCSCC3)ccc2S1(=O)=O | . | . | . | / | / | . | /
COC(=O)[C@]12C[C@H](CC(=O)NCC3CCCCC3)C(=O)N(Cc3ccco3)C1=C[C@H](COCc1ccccc1)O[C@@H]2C | . | . | . | / | / | . | /
O=C(CN1C(=O)CCSc2ccccc21)Nc1ccc(Cl)cc1 | . | . | . | / | / | . | /
C(=N\Nc1nc2ccccc2[nH]1)/c1cccc2cccnc12 | . | . | . | 49 | . | . | 54
COC(=O)CCC(=O)OC1(C)C(=O)C2=CN(CCCOC(C)C)C(c3ccc(OC)cc3)=CC2=C(Br)C1=O (stereo not drawn) | / | / | / | 39 | / | / | 50
CN/S(=N/S(=O)(=O)c1ccccc1)c1ccc(C)cc1 (stereo not drawn) | . | . | . | . | . | . | /
COC(=O)CCC(=O)OC1(C)C(=O)C2=CN(Cc3ccccc3)C(c3ccc(OC)cc3)=CC2=C(Br)C1=O (stereo not drawn) | . | . | . | 60 | . | . | 63
Cc1cccc(-c2nnc(SCC(=O)Nc3cccc4ccccc34)n2Cc2ccco2)c1 | . | . | . | / | / | . | /
CCCC(=O)NC(c1ccccc1)c1ccc2cccnc2c1O (stereo not drawn) | . | . | . | 47 | . | . | 45
COc1cc(OC)cc(C(=O)Nc2nc3ccc(S(C)(=O)=O)cc3s2)c1 | . | . | . | . | . | . | /
Cc1ccc(-c2cc(C(=O)NN=Cc3ccc(F)cc3)[nH]n2)cc1C | . | . | . | / | / | . | /
Cc1ccc(NC(=O)Nc2ccc(F)c(Cl)c2)cc1 | . | . | . | . | . | . | /
CC(=O)Nc1cccc(C(=O)OC(C)C(=O)N2CCc3ccccc32)c1 (stereo not drawn) | . | . | . | . | . | . | /
Cc1cc(C(=O)O[C@@H]2CCC[C@]3(C(=O)N(Cc4ccccc4)c4ccccc43)[C@H]2NC(=O)CCc2ccccc2)no1 | . | . | . | / | / | . | /
N#C[C@@H]1N[C@H](CO)[C@@H]1c1ccccc1 | . | . | . | / | / | . | /
Cc1cccc(C)c1NC(=S)NCCc1ccc(O)c(O)c1 | . | . | . | 48 | . | . | 109
CCCCC(=O)NC(c1ccccc1)c1ccc2cccnc2c1O (stereo not drawn) | . | . | . | 39 | . | . | 57
CCOC(=O)C1C(=O)CC(C)(O)C(C(=O)OCC)C1c1ccc(F)cc1 (stereo not drawn) | . | . | . | . | . | . | /
COc1cccc(CNC(=O)C2CCCN(c3ncccn3)C2)c1OC (stereo not drawn) | . | . | . | / | / | . | /
CN1CCc2cccc3c2[C@@H]1Cc1ccc(O)c(O)c1-3 | / | / | / | 49 | / | / | 53
CC(=O)NC(c1cccc([N+](=O)[O-])c1)c1ccc2cccnc2c1O (stereo not drawn) | . | . | . | 37 | . | . | 63
C[C@H]1C2CC(OC(=O)NCc3ccc(Cl)cc3)C(C2)[C@H]2CCCCN21 (stereo partly drawn) | . | . | . | / | / | . | /
Cc1ccccc1CC(=O)Nc1nnc(-c2cccnc2)s1 | . | . | . | / | / | . | /
CC1(C(=O)NS(=O)(=O)c2ccccc2)CCN1C(=O)CC(c1ccccc1)c1ccccc1 (stereo not drawn) | . | . | . | / | . | . | /
CC(C)CNC(=O)OCc1cn(Cc2cccc(F)c2F)nn1 | . | . | . | / | / | . | /
SMILES | PRMT1 inh | SIAE primary | rCAG RNA binder | HTRA1 inh | TCR-CD3 inh | ABHD4 inh | HTRA1 inh conf
CCc1cc2c(=O)c(-c3nc4ccccc4n3C)c(COCC(=O)O)oc2cc1OC(=O)C(C)(C)C | . | . | . | 48 | . | . | .
CCCCC(=O)NC(c1ccccc1Cl)c1ccc2cccnc2c1O (stereo not drawn) | . | . | . | 57 | . | . | 52
O=c1cc(-c2ccc(O)cc2)oc2c(-c3c(O)cc(O)c4c(=O)cc(-c5ccc(O)cc5)oc34)c(O)cc(O)c12 | . | . | 94 | 53 | . | . | 50
COC(=O)CCC(=O)OC1(C)C(=O)C2=CN(CC3CC3)C(c3ccc(OC)cc3)=CC2=C(Br)C1=O (stereo not drawn) | / | / | / | 50 | / | / | 46
Cc1ccc(S(=O)(=O)Nc2cc(C)cc(CCNC=O)c2C)cc1 | . | . | . | . | . | . | /
COc1ccc(Cc2c(-c3ccco3)nc3c(C)cc(Br)cn23)c(C)c1 | . | . | . | / | . | . | /
CC(=O)NC(c1cc(Cl)c2cccnc2c1O)C(C)C (stereo not drawn) | . | . | . | 53 | . | . | 72
COC(=O)CCC(=O)OC1(C)C(=O)C2=CN(c3ccccc3)C(c3ccc(OC)cc3)=CC2=C(Br)C1=O (stereo not drawn) | . | . | . | 47 | . | . | 48
COC(=O)C1CN(CCO)CCS(=O)(=O)N1Cc1cn(Cc2cccc(Cl)c2)nn1 (stereo not drawn) | . | . | . | / | / | . | /
Cc1cccc(OCC(=O)NC(=S)N2CCCc3ccccc32)c1 | . | . | . | 48 | . | . | .
O=[N+]([O-])c1ccc(NC(c2ccccc2)c2ccc3cccnc3c2O)cc1 (stereo not drawn) | . | . | . | 36 | . | . | 40
C#CCN1C(=O)[C@@](O)(c2cccn2C)c2cc(F)ccc21 | . | . | . | / | / | . | /
CCC(=O)NC(c1ccccc1OC)c1ccc2cccnc2c1O (stereo not drawn) | / | / | / | 41 | / | / | 43
CN(CC(=O)Nc1ccc(Cl)cc1)C(=O)c1cc(-c2cccs2)nn1-c1ccccc1 | . | . | . | . | . | . | /
N#C/C(=C(/O)CN1CCCCC1)c1nc(-c2ccc(Cl)cc2)cs1 | . | . | . | . | . | . | /
CC1(C)C=Cc2c(c3c(c4c(=O)c(-c5ccc(O)cc5)coc24)OC(C)(C)CC3)O1 | . | . | . | 36 | . | . | .
O=C(NNC(=S)NC(=O)c1ccccc1Cl)c1cccc([N+](=O)[O-])c1 | . | . | . | . | . | . | /
Cc1ccc(OCC(C)CN2CCC(C(O)(c3ccccc3)c3ccccc3)CC2)cc1 (stereo not drawn) | . | . | . | / | / | . | /
CCCCC(=O)NC(c1ccc(C(C)C)cc1)c1ccc2cccnc2c1O (stereo not drawn) | . | . | . | 56 | . | . | 53
